From ChEMBL document CHEMBL1140051, “Discovery of novel Cdc25 phosphatase inhibitors with micromolar activity based on the structure-based virtual screening” (J Med Chem, 2008) come the findings set out here.

For orientation: pIC50 means the negative decadic logarithm of the IC50, by convention in mol/L. Higher therefore signals a low IC50. The term inhibition denotes the percentage by which the read-out fell short of the control. The pKi is −log10 of the Ki, conventionally taken in molar units.

SMILES strings stand for the structures. pIC50, pKi: −log10 of the molar value. Bounds are passed on as bounds.

Experiment [1] has as its target T1, M-phase inducer phosphatase 1 (Homo sapiens, UniProt P30304).
T1 sequence (P30304 whole entry): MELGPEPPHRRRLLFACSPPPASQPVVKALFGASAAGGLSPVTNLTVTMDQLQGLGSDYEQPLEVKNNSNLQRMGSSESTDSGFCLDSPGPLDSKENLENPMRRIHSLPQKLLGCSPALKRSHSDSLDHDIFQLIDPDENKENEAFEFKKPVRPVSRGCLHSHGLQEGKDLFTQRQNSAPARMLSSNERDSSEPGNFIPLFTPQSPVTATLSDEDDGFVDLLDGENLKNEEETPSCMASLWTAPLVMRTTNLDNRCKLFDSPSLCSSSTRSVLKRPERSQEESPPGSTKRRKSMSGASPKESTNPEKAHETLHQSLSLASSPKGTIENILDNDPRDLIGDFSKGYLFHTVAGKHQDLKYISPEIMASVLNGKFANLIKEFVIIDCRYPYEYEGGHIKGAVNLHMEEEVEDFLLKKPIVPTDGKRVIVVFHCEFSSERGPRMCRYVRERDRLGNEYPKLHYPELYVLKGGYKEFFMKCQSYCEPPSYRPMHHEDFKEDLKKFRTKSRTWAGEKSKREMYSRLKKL
As to the kind of experiment: Inhibition of Cdc25A (336-523) expressed in Escherichia coli. A digest of the protocol: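 Inhibitor added in DMSO. 20 min at room temperature, stopped with 1 mM orthovanadate (final). IC50 determined at least three times and averaged.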

Experiment [2] deals with T2, M-phase inducer phosphatase 2 (Homo sapiens, UniProt P30305).
T2 sequence (P30305 whole entry): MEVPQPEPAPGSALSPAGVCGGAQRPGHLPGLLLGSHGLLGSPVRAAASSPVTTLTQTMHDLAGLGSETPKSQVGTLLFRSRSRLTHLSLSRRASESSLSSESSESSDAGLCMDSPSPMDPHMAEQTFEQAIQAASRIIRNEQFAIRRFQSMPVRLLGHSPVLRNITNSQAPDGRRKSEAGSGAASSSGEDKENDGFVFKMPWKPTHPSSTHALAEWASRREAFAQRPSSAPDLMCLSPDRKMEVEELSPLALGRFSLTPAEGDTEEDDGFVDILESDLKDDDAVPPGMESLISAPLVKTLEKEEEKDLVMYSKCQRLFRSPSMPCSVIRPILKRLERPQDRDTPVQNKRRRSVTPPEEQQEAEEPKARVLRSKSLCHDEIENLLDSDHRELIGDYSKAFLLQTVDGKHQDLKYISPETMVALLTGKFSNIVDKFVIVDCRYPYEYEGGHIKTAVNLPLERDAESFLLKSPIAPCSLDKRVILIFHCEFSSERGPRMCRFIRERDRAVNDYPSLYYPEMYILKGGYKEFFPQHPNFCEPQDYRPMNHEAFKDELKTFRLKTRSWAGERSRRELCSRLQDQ
Description: Inhibition of Cdc25B (378-566) expressed in Escherichia coli.

Experiment [3] deals with T3, M-phase inducer phosphatase 1 (Homo sapiens) (UniProt P30304).
T3 sequence (whole entry): T1 sequence (P30304 whole entry)
Description: Inhibition of Cdc25A (336-523) expressed in Escherichia coli at 50 uM.

In experiment [4] the target is T4, M-phase inducer phosphatase 2 (Homo sapiens) (UniProt P30305).
T4 sequence (whole entry): T2 sequence (P30305 whole entry)
As to the kind of experiment: Inhibition of Cdc25B (378-566) expressed in Escherichia coli at 50 uM.

Experiment [5] addresses T1, M-phase inducer phosphatase 1. As to the kind of experiment: Binding affinity to Cdc25A (336-523) expressed in Escherichia coli by steady-state kinetic assay.
Experiment [6] is described as follows: Inhibition of Cdc25A R501A mutant.
The nature of experiment [7]: Inhibition of Cdc25A R501K mutant.
A short description of experiment [8]: Inhibition of Cdc25B R544A mutant.
Experiment [9] can be described thus: Inhibition of Cdc25B R544K mutant.

As to `CC1=C(SCCO)C(=O)c2ccccc2C1=O`, the pIC50 in experiment [1] is 5.34; in [2], 4.63.
With `Cc1ccc(-c2nnc(SCC(=O)c3ccc(O)c(O)c3)n2-c2ccc(Cl)cc2)cc1`, the inhibition in experiment [3] and in experiment [4] was > 70% throughout.
For the molecule `Cc1ccc(NC2=NC(=O)/C(=C/C=C/c3ccco3)S2)cc1C`, the inhibition in experiment [3] and in experiment [4] was > 70% each time.
Take `C=CCn1c(SCC(=O)c2ccc(O)c(O)c2)nnc1-c1cccc(Cl)c1`: the inhibition in experiment [3] and in experiment [4] was > 70% each time. Moreover, the pIC50 in experiment [1] is 5.48; in [2], 5.33.
Consider `COc1ccc(-n2nnc(SCC(=O)c3ccc(O)c(O)c3)n2)cc1`, for which the inhibition in experiment [3] and in [4] was > 70% each time. The pIC50 in experiment [1] is 5.39; in experiment [2] it was 4.85; in experiment [6], 4.92; in [7] it was 5.22; in experiment [8] it was 4.80; in [9], 4.76. For the same molecule, the pKi in experiment [5] was 4.69.
For `N#CC1=C(S)N(c2ccccc2)C(/C=C/c2ccc(-c3ccc(Cl)cc3)o2)NC1=O` (configuration not stated), the inhibition in experiment [3] and in experiment [4] was > 70% in each case. Moreover, the results for the pIC50 in experiment [1] and in experiment [2] were 5.48 and 4.90, respectively. In experiment [5], this molecule gave a pKi of 4.54.
On to `Cc1ccc(/N=C2N=C(O)/C(=C/C=C/c3ccco3)S\2)cc1C`, for which the pIC50 in experiment [1] was 5.37; in [2] it was 5.26. The same molecule gave a pKi in experiment [5] of 4.67.
